Experimental data as given in the array DNA melting data of Ke et al. (doi:10.1101/2024.01.08.574731).

Tests used:
[1] = melting temperature; fluorescence melt of hairpins on a sequencing array, two-state fit, raised by 9.35 °C to match UV melts; settings: sodium 0.088 M
Outline: (§1)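 Bootstrapped two-state fits yielded melting temperature and folding enthalpy for library hairpins. Cy3 fluorescence, with annealed Cy3 and quencher oligos, was imaged on a sequenced MiSeq flow cell in 50 mM Na-HEPES pH 8.0, 25 mM NaCl in 2.5 °C steps up to 60 °C, and normalised to pre-quench Cy3 and to control constructs. Four replicates were combined by inverse variance, and fitted temperatures were raised by 9.35 °C to match UV melts.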

[2] = folding enthalpy; higher = less favourable; fluorescence melt of hairpins on a sequencing array, two-state fit; settings: sodium 0.088 M
Outline: as §1

| Sequence | Tm [1] [°C] | folding enthalpy [2] [kcal/mol] |
| --- | --- | --- |
| GACTCCGAAAGGACGGTC ((((((....)))..))) | 35.3 | -17.9 |
| GCGTACGAAAGTATCGC ((((((....))).))) | 53.4 | -39.6 |
| GCGGGAGGCCGC ((((....)))) | 57.8 | -18.4 |
| GCGCAAGCGAAAGCTCGC (((..(((....)))))) | 45.7 | -12.8 |
| GCTCGGCGAAAGCTGTGC ((.(.((....)).).)) | 60.2 | -15.4 |
| GGTAATGGAAACACTACC ((((.((....)).)))) | 30.1 | -15.4 |
| CGGACGCGGAAACGCCCG (((..(((....)))))) | 48.8 | -25.3 |
| GATCTTCATCAAGATC ((((((....)))))) | 40.3 | -29.9 |
| GCAGGGCGAAAGCATTGC (((..((....))..))) | 53 | -19.6 |
| GAGTAACGAAAGTTGCTC (((.(((....))).))) | 53.2 | -52 |
| GTCCATCGAAAGATTGAC (((.(((....))).))) | 39.7 | -34.1 |
| GTCGACGAAAGTCCCGAC ((((((....)))..))) | 34 | -16.1 |
| GGCTTCGAAAGAACCGCC ((((((....)))..))) | 47.4 | -21.1 |
| GATCCCCGGCGGGATC ((((((....)))))) | 55.7 | -37.8 |
| GCACTCGAAAGAGATGC ((((((....))).))) | 49.4 | -29.4 |
| GATCACTGCGGTGATC ((((((....)))))) | 61.9 | -38 |
| GAACGCGAAAGCGAATTC ((((((....)))..))) | 28.8 | -10.7 |
| GTGTTCACGAAAGTGCAC (((..(((....)))))) | 42.3 | -20.7 |
| GATCAAGGTCTTGATC ((((((....)))))) | 48.6 | -37.5 |
| GAAGTGCGAAAGCAGTTC (((.(((....))).))) | 57.5 | -33.5 |
| GGTAGCGAAAGCTCGACC ((((((....)))..))) | 34.6 | -15.1 |
| GATCAACTTTTTGATC ((((((....)))))) | 43.3 | -37.8 |
| GCTACCGAAAGGTAAAGC ((((((....)))..))) | 46.8 | -19.8 |

| Sequence | Tm [1] [°C] | folding enthalpy [2] [kcal/mol] |
| --- | --- | --- |
| GTGCAGGGAAACCTACAC (((.(((....))).))) | 41.5 | -31.9 |
| GCGTGAGTACGC ((((....)))) | 52.5 | -19.9 |
| GGTCTTGGAAACGAGATC (.(((.(....).))).) | 30.7 | -17.8 |
| GAACAGGGAAACCTGTTC (((((((....))))))) | 59.4 | -37.8 |
| GGCGTCGAAAGACTTGCC ((((((....)))..))) | 48.9 | -24.6 |
| GCGGGGACCCGC ((((....)))) | 68.3 | -26.3 |
| GATCGGCGAAAGCCATC (((.(((....)))))) | 35.7 | -11 |
| GATCCGCACTCGGATC ((((((....)))))) | 56.5 | -41 |
| GTCCGCCGAAAGGCCGAC (((.(((....))).))) | 49.2 | -20.5 |
| GTTTCCGAAAGGAATAAC ((((((....)))..))) | 30.2 | -12 |
| GCTATCGAAAGATGAGC ((((((....))).))) | 37.4 | -27.1 |
| GCTGACGAAAGTCGGAGC ((((((....)))..))) | 45.7 | -16.5 |
| GCTAGTCGAAAGACGAGC (((.(((....))).))) | 57.6 | -35.4 |
| GTAACGCGAAAGCGCTAC (((.(((....))).))) | 51.9 | -19.6 |
| GCCGCCGAAAGGCCCGGC ((((((....)))..))) | 48 | -17.4 |
| GCCTCGGGAAACCAAGGC ((((.((....)).)))) | 47.6 | -34.9 |
| GTAGACGGAAACGTTTAC (((.(((....))).))) | 41.5 | -33.2 |
| AAGATGAAAATCTT (((((....))))) | 28.4 | -8.93 |
| GTCATCGAAAGATAGAC ((((((....))).))) | 39.7 | -24.6 |
| GCGAGCACGAAAGTGCGC (((..(((....)))))) | 56.9 | -8.47 |
| GGAAATACGAAAGTATCC (((..(((....)))))) | 30.8 | -11.3 |
| CTAGCGAAAGCTAG (((((....))))) | 63.2 | -19 |
| GCAAGCGAAAGCTGCTGC ((((((....)))..))) | 67.2 | -19.5 |

| Sequence | Tm [1] [°C] | folding enthalpy [2] [kcal/mol] |
| --- | --- | --- |
| GAAGTGGGAAACCACCTC ((.((((....)))).)) | 32.2 | -13.7 |
| GCACGGCGAAAGCCCTGC (((.(((....))).))) | 47.3 | -26 |
| GCACCTCGAAAGAGTGC (((.(((....)))))) | 53.3 | -46.4 |
| GCTGGGCGAAAGCGAAGC (((..((....))..))) | 47.5 | -20 |
| GGTCTCGAAAGAGCACC ((((((....))).))) | 46.5 | -22.8 |
| GTAGCGGGAAACCGCCAC ((.((((....)))).)) | 38.7 | -11.7 |
| GATCCATTTCTGGATC ((((((....)))))) | 51 | -34.3 |
| GGAGCGGGAAACCGCTTC (.(((((....))))).) | 58.2 | -16.6 |
| GACCTGGGAAACCAAGTC (((.(((....))).))) | 33.4 | -29.7 |
| GATCTTCTGAAGATC ((((((...)))))) | 43.6 | -37 |
| GCCATCGAAAGATCCGGC ((((((....)))..))) | 33.2 | -19.6 |
| CGGCACGGAAACGTACCG (((.(((....))).))) | 50.4 | -30.5 |
| GGTAGGGGAAACCCTGCC ((.((((....)))).)) | 53.6 | -39.5 |
| GGGTAAGGAAACCTACCC (((((.(....).))))) | 42.9 | -30.6 |
| GTCTCCGGAAACGGGGAC (((.(((....))).))) | 57.7 | -41.1 |
| GCCGCGCGAAAGCGGTGC ((..(((....)))..)) | 58 | -16.2 |
| GAGGAGCGAAAGCTACTC (((.(((....))).))) | 64.8 | -31.4 |
| GCGTATGGAAACGTATGC ((.((.(....).)).)) | 34.8 | -26.1 |
| GACACCGAAAGGTGGTC ((((((....))).))) | 55.6 | -12.8 |
| GACAAGGGAAACTTTGTC (((((.(....).))))) | 36.9 | -27.1 |
| GAACCCGAAAGGGTTTTC ((((((....)))..))) | 55.9 | -13.4 |
| GTGCCGCGAAAGCGCCAC (((.(((....))).))) | 53.8 | -18.2 |
| GATCATGCTAATGATC ((((((....)))))) | 57.2 | -42.7 |

| Sequence | Tm [1] [°C] | folding enthalpy [2] [kcal/mol] |
| --- | --- | --- |
| GACAGCCGAAAGGCCGTC (((.(((....))).))) | 55 | -18.7 |
| GTAAGCGGAAACGCCTAC (((.(((....))).))) | 35.4 | -15.8 |
| GCAGTCGAAAGACAATGC ((((((....)))..))) | 44.4 | -20.1 |
| GTGATTGGAAACAATTGC (..((((....))))..) | 31.3 | -20.4 |
| GCAGTGCGAAAGCGGTGC (((..((....))..))) | 63.9 | -39.5 |
| GACCATGAAAATGGTC ((((((....)))))) | 61.8 | -36.9 |
| GCCAGGTCGAAAGACGGC (((..(((....)))))) | 53.4 | -34.7 |
| GATCCTCGTAAGGATC ((((((....)))))) | 54.5 | -35.3 |
| GCCAGAGAAATCTGGC ((((((....)))))) | 64.3 | -31.8 |
| GATCACCCGGTGATC ((((((...)))))) | 56.3 | -44.2 |
| GTATCCGAAAGGAGATAC ((((((....)))..))) | 34.3 | -15.2 |
| GTGTCTGAAAAGACAC ((((((....)))))) | 61 | -33.7 |
| GCCCTGCGAAAGCACAGC ((..(((....)))..)) | 27.4 | -8.54 |
| GCTTTGGGAAACCAAAAC (.(((((....))))).) | 31.3 | -19.8 |
| GGCTCCGAAAGGATAGCC ((((((....)))..))) | 52.4 | -39.5 |
| CAACAGAAATGTTG (((((....))))) | 40.8 | -22.1 |
| GCACTCGAAAGAGTTGC ((((((....))).))) | 51.4 | -22.3 |
| GATCTTGAAGAAGATC ((((((....)))))) | 44.3 | -25.9 |
| GATCCCGGAAACGGGGTC ((.((((....)))).)) | 57.6 | -25.8 |
| GCAATGGGAAACCATCGC ((.((((....)))).)) | 42.1 | -28.8 |
| GACACCGAAAGGTTGTC ((((((....))).))) | 53.2 | -25.3 |
| GTCATGGAAACATGAC ((((((....)))))) | 56.1 | -34.5 |
| GGTTCCGAAAGGATAACC ((((((....)))..))) | 43.5 | -20.5 |
